For one assay, the target named is T1, S162A mutant human MDD (Homo sapiens, UniProt P53602, S162A).
T1 sequence (P53602 1-400 S162A): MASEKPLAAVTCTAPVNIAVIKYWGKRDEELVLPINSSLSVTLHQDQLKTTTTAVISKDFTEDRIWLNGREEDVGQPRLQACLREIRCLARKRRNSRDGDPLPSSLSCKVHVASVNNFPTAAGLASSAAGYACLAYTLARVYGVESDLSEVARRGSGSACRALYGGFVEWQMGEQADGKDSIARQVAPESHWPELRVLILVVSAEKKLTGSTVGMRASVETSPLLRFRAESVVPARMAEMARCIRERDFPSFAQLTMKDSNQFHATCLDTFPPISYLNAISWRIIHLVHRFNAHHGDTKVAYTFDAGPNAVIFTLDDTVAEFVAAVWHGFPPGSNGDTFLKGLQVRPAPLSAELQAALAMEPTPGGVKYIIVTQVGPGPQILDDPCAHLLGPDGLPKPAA
Briefly: Steady-state kinetics of S162A human MDD. In kind it is biochemical. Summed up:
(§1)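 His6-tagged human enzyme from E. coli BL21(DE3) was Ni-Sepharose purified and quantified by Bradford. Spectrophotometric assay at 30°C: ADP formation coupled through pyruvate kinase/lactate dehydrogenase (4 U) to NADH oxidation, with A340 decrease followed. Started with mevalonate diphosphate; substrate varied; Michaelis-Menten fit.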

The target of a further assay is T2, N17A mutant human MDD (Homo sapiens, UniProt P53602, N17A).
T2 sequence (P53602 1-400 N17A): T1 sequence (P53602 1-400 S162A) with N17A, A162S
The experiment in a line: Steady-state kinetics of N17A human MDD. In kind it is biochemical. The note with it: for Km: N17A. In short, it runs like this: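 N17A mutant, made by QuikChange PCR, was expressed and Ni-Sepharose purified as for the wild type. Started with mevalonate diphosphate; substrate varied; Michaelis-Menten fit. Km(ATP) was measured with RS-MVPP raised to 8.8 mM.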

The next assay deals with T3, N-his tagged human MDD (Homo sapiens, UniProt P53602).
T3 sequence (P53602 1-400): T1 sequence (P53602 1-400 S162A) with A162S
Briefly: Steady-state kinetics of N-his tagged human MDD. The format is biochemical. As to conditions: N-his tagged enzyme. In short, it runs like this: as §1

The target of assay [1] is T4, wild-type C-his tagged human MDD (Homo sapiens, UniProt P53602).
T4 sequence (P53602 1-400): T1 sequence (P53602 1-400 S162A) with A162S
Briefly: Steady-state kinetics of wild-type. In kind it is biochemical. In short, it runs like this:
as §1

The next assay deals with T5, wild-type human MDD (Homo sapiens, UniProt P53602).
T5 sequence (P53602 1-400): T1 sequence (P53602 1-400 S162A) with A162S
Briefly: TNP-ATP fluorescence titration, Scatchard analysis, wild-type human MDD. The format is binding. In short, it runs like this:
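Purified His6-tagged enzyme, wild type or mutant, was held at a fixed concentration while TNP-ATP was titrated in at 25°C. Buffer: 50 mM Tris-Cl pH 7.0, 0.5 mM MgCl2, 1 mM DTT. TNP-ATP was quantified at A409 (ε 26 400 M-1 cm-1). Excitation was 409 nm; peak emission (530–538 nm) was corrected for free probe in buffer alone. Scatchard analysis: Kd from slope; n per 44 kDa subunit from x-intercept.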

Where a chain is given by its changes, count along the chain named. Like-named read-outs stand apart in the source and are kept apart here.

Here are results for three molecules from article PMC2709241 (Archives of biochemistry and biophysics, 2008).

Take `Nc1ncnc2c1ncn2[C@@H]1O[C@H](COP(=O)(O)OP(=O)(O)OP(=O)(O)O)[C@@H](O)[C@H]1O` [ATP]: the Km on S162A mutant human MDD (read-out: Km(ATP)) is 4900 ± 1300 µM; at N17A mutant human MDD (read-out: Km(ATP), elevated RS-MVPP (8.8 mM)), 7700 ± 1200 µM; on N-his tagged human MDD (read-out: Km(ATP)), 1700 µM; in assay [1] (read-out: Km(ATP), WT C-his, 30°C, pH 7.0), 690 ± 70 µM.
In the case of `C[C@@](O)(CCOP(=O)(O)OP(=O)(O)O)CC(=O)O` [MVAPP, mevalonate 5-diphosphate], the Michaelis constant (Km) on S162A mutant human MDD (read-out: Km(RS-MVPP)) came to 126 ± 6.4 µM; at N17A mutant human MDD (read-out: Km(R,S-MVAPP), Table 4), 425 ± 74 µM; at N17A mutant human MDD (read-out: Km(RS-MVPP), elevated ATP (20 mM) and MgCl2 (22mM)) it was 425 ± 74 µM; at N-his tagged human MDD (read-out: Km(RS-MVPP)), 42.1 µM; in assay [1] (read-out: Km(R,S-MVAPP), WT, Table 4), 28.9 ± 3.3 µM; in assay [1] (read-out: Km(RS-MVPP), WT C-his, 30°C, pH 7.0), 28.9 ± 3.3 µM. Besides, the “Fold Inflation of Km for mevalonate diphosphate, N17A vs WT” value on N17A mutant human MDD (N17A vs WT, listed as R,S-MVAPP) turned out to be 14.7 fold.
`Nc1ncnc2c1ncn2[C@@H]1O[C@H](COP(=O)(O)OP(=O)(O)OP(=O)(O)O)[C@H]2OC3(O[C@H]21)C([N+](=O)[O-])=CC(=[N+]([O-])[O-])C=C3[N+](=O)[O-]` (stereo partly shown) [TNP-ATP, 2’(3’)-O-(2,4,6-Trinitrophenyl)adenosine-5’-triphosphate] yielded a Kd on wild-type human MDD of 550 nM. In addition, the “n (binding stoichiometry)” value at wild-type human MDD (WT, binding sites per 44 kDa subunit) is 0.77.
